Data as given in publication PMC9313898 (Journal of Thrombosis and Haemostasis, 2022).
“Also recorded” adds a separate entry of the source.

How the values were obtained:
[1] = test system: New Zealand White rabbits; experiment: Arterial thrombosis; format: in vivo; conditions: rabbit carotid artery FeCl2
[2] = test system: New Zealand White rabbits; experiment: Ear bleeding time in the arterial FeCl2-injury rabbit model; format: in vivo
[3] = test system: New Zealand White rabbits; experiment: Ear bleeding time in the AV shunt model, prevention protocol; format: in vivo; conditions: rabbit AV shunt, any dose (0.3, 1, 3 mg/kg iv) or time point
APTT in rabbit plasma [4] = experiment: Ex vivo APTT in the rabbit liver-injury model
FXIa [5] = molecular target: T1, FXIa (Oryctolagus cuniculus, UniProt G1SSQ6); experiment: Ex vivo FXIa inhibition in the arterial FeCl2-injury rabbit model; conditions: mean (± SD) vs control group
T1 sequence (G1SSQ6 19-624): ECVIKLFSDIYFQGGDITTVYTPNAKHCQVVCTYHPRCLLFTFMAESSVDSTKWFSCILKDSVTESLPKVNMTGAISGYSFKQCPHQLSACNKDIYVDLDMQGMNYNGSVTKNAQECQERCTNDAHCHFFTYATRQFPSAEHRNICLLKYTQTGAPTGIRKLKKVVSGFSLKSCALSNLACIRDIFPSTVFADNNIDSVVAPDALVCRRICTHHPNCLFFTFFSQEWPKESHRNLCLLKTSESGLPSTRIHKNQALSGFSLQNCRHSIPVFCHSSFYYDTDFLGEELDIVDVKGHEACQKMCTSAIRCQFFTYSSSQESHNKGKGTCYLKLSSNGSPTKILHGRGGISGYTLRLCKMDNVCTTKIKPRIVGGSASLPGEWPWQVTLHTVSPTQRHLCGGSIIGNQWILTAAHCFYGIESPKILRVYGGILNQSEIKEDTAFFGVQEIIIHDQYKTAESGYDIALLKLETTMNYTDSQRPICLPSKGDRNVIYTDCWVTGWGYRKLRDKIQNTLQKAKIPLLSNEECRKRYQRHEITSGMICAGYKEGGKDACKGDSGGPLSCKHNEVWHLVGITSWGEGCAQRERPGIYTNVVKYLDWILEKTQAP
In short: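 Anaesthetised male New Zealand White rabbits received oral test compound in the arterial FeCl₂‑injury model. Citrated blood was drawn at the start of the thrombosis experiment, centrifuged at 2500 ×g for 10 min at 4°C, and stored at −20°C. FXIa activity was measured by kaolin/cephalin activation (3 min, 37°C), then 400 µM AMC substrate plus 5.6 µM kallikrein inhibitor. The fluorescence slope over the first 5 min was compared with controls.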

APTT in dog plasma = experiment: APTT clotting time in dog plasma; format: biochemical; conditions: mean, n = 2–9
In short: (§1)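 Plasma came from untreated donor animals, collected into citrate, centrifuged at 2500 ×g for 20 min at 4°C, and stored at −20°C. Plasma was incubated with test compound (0–37.5 µM) for 3 min at 37°C, then with kaolin/cephalin APTT reagent for 3 min. Clotting was started with 0.025 M CaCl₂ and timed on an automated coagulometer. EC₁₅₀ is the concentration giving a 1.5‑fold APTT increase.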

[6] = test system: APTT in guinea pig plasma; experiment: APTT clotting time in guinea pig plasma; format: biochemical; conditions: mean, n = 2–9
In short: as §1

[7] = test system: New Zealand White rabbits; experiment: Ear bleeding time in the venous FeCl2-injury rabbit model; format: in vivo; conditions: asundexian 0.6, 2, or 6 mg/kg iv, any dose group
In short: (§2)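 Male New Zealand White rabbits (2.7–3.0 kg) were anaesthetised with ketamine/xylazine, with the femoral artery and vein cannulated. Thirty min after i.v. dosing, the jugular vein was exposed to FeCl₂ (13% in 100 µl water) on filter paper for 5 min. After a further 30 min the injured vein was excised and the thrombus weighed. Ear bleeding time was recorded as the time bleeding stopped.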

APTT in mouse plasma = experiment: APTT clotting time in mouse plasma; format: biochemical; conditions: mean, n = 2–9
In short: as §1

APTT in pig plasma = experiment: APTT clotting time in pig plasma; format: biochemical; conditions: mean, n = 2–9
In short: as §1

PT in rabbit plasma = experiment: Ex vivo PT in the rabbit liver-injury model
PT in human plasma = experiment: Prothrombin time in human plasma; format: biochemical; conditions: 0–37.5 µM
In short: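 Human citrated plasma (pooled volunteer plasma or purchased) was incubated with test compound (0–37.5 µM) for 3 min at 37°C. It was then mixed with thromboplastin, and clotting time was measured at 37°C on an automated coagulometer.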

APTT in rabbit plasma [8] = experiment: APTT clotting time in rabbit plasma; format: biochemical; conditions: mean, n = 2–9
In short: as §1

[9] = test system: New Zealand White rabbits; experiment: Venous thrombosis; format: in vivo; conditions: rabbit jugular vein FeCl2
In short: as §2

[10] = test system: New Zealand White rabbits; experiment: Arterio-venous shunt model in rabbits, intervention protocol; format: in vivo; conditions: rabbit AV shunt
In short: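 Anaesthetised male New Zealand White rabbits (2.7–3.0 kg, ketamine/xylazine) carried a carotid‑artery to jugular‑vein shunt: a 4 cm polyethylene tube with a 6 cm nylon‑wire loop. Test compound was given as an i.v. bolus (1 or 5 mg/kg) via the femoral vein 10 min after the shunt was opened. The shunt ran 30 min, then the wire and attached thrombus were weighed.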

[11] = test system: APTT in plasma of monkeys; experiment: APTT clotting time in monkey plasma; format: biochemical
FXIa [12] = molecular target: T1, FXIa; experiment: Ex vivo FXIa activity in the AV shunt model; conditions: rabbit AV shunt; preventative and interventional iv treatment
APTT in rat plasma = experiment: APTT clotting time in rat plasma; format: biochemical; conditions: mean, n = 2–9
In short: as §1

[13] = test system: New Zealand White rabbits; experiment: Arterio-venous shunt model in rabbits, prevention protocol; format: in vivo; conditions: rabbit AV shunt; for Thrombus weight: mean (± SEM), control 14.8 (± 2) mg
In short: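 Male New Zealand White rabbits (2.7–3.0 kg) were anaesthetised with ketamine/xylazine (i.m. bolus, then ear‑vein infusion). A shunt joined the right carotid artery to the left jugular vein through a 4 cm polyethylene tube holding a 6 cm nylon‑wire loop. An i.v. bolus (0.3, 1 or 3 mg/kg) was given 10 min before opening. After 15 min the wire and thrombus were removed and weighed.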

[14] = test system: New Zealand White rabbits; experiment: Rabbit liver-injury bleeding model; format: in vivo
In short: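 Male New Zealand White rabbits (2.5–3.3 kg) were anaesthetised with ketamine/xylazine and kept at 37°C. A 1 × 1 cm triangular wedge was cut from the liver edge. Pre‑weighed swabs were applied at 30‑s intervals for up to 30 min to give bleeding time and blood loss.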

[15] = test system: New Zealand White rabbits; experiment: Gum bleeding time in rabbits; format: in vivo; conditions: rabbit; intravenous asundexian
In short: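 Male New Zealand White rabbits (2.7–3.0 kg) were under ketamine/xylazine anaesthesia during the arterial FeCl₂‑injury thrombosis experiment. Test compound was given i.v., alone or with aspirin plus ticagrelor. Ear bleeding time and, by an equivalent technique, gum‑mucosa bleeding time were recorded as the time at which bleeding stopped.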

[16] = cited from earlier work
[17] = apixaban 1 mg/kg iv + aspirin + ticagrelor
[18] = apixaban 3 mg/kg iv + aspirin + ticagrelor
[19] = dabigatran high dose (1 mg/kg iv)
[20] = dabigatran low dose (0.3 mg/kg iv)

For `COc1ccc(-n2nc(C(N)=O)c3c2C(=O)N(c2ccc(N4CCCCC4=O)cc2)CC3)cc1` [apixaban, 1‐(4‐methoxyphenyl)‐7‐oxo‐6‐(4‐(2‐oxopiperidin‐1‐yl)phenyl)‐4,5,6,7‐tetrahydro‐1H ‐pyrazolo[3,4‐c]pyridine‐3‐carboxamide, reference compound], the “Additional reduction in thrombus weight on top of aspirin and ticagrelor” value (“Additional reduction in thrombus weight” below) [1, 17] was 46%, the “Additional reduction in thrombus weight” value [1, 18] was 83% and the “Increase of ear bleeding time vs aspirin and ticagrelor alone” value [2, 17] was 2.8 fold. For the same molecule, the “Increase of ear bleeding time vs aspirin and ticagrelor alone” value [2, 18] was 6.6 fold.

For `CC[C@@H](C(=O)Nc1ccc(C(N)=O)c(F)c1)n1cc(OC)c(-c2cc(Cl)ccc2-n2cc(C(F)(F)F)nn2)cc1=O` [asundexian], the “Bleeding times following ear incision” value [3] was “not prolonged”, the APTT increase (APTT in rabbit plasma [4]; asundexian high dose (12 mg/kg iv)) was 2.3 fold and the APTT increase (APTT in rabbit plasma [4]; asundexian low dose (6 mg/kg iv)) was 1.7 fold. For the same molecule, the “Thrombus weight reduction vs control” value ([1]; asundexian 0.6 mg/kg iv bolus) was 25%, the “Additional reduction in thrombus weight” value ([1]; asundexian 2 mg/kg iv + aspirin + ticagrelor) was 32% and the “Additional reduction in thrombus weight” value ([1]; asundexian 6 mg/kg iv + aspirin + ticagrelor) was 70%. The “Additional reduction in thrombus weight” value ([1]; asundexian 12 mg/kg iv + aspirin + ticagrelor) was 98%, the “Thrombus weight reduction vs control” value ([1]; asundexian 20 mg/kg iv bolus) was 88% and the “Thrombus weight reduction vs control” value ([1]; oral 10 mg/kg, 2 h before, P < .05) was 30%. The “Thrombus weight reduction vs control” value ([1]; oral 30 mg/kg, 2 h before, P < .001) was 91%, the “Reduction of FXIa activity ex vivo” value (FXIa [5]; oral 10 mg/kg) was 17% (± 22%) and the “Reduction of FXIa activity ex vivo” value (FXIa [5]; oral 30 mg/kg) was 44% (± 29%). For the same molecule, the “APTT prolongation, EC150” value (APTT in dog plasma) was 1.59 µM, the “APTT prolongation, EC150” value [6] was 2.13 µM and the Ear bleeding time [7] was “No ear bleeding time prolongation”. The “APTT prolongation, EC150” value (APTT in mouse plasma) was over 12.5 µM, the “APTT prolongation, EC150” value (APTT in pig plasma) was 0.51 µM and the “Effect on PT” value (PT in rabbit plasma; asundexian 6 and 12 mg/kg iv) was “no effect”. For the same molecule, the “Effect on PT” value (PT in human plasma) was “little to no effect”, the “APTT prolongation, EC150” value (APTT in rabbit plasma [8]) was 1.50 µM and the “Ear bleeding time vs aspirin and ticagrelor alone” value ([2]; asundexian iv + aspirin + ticagrelor) was “did not further increase”. For the same molecule, the “Ear bleeding time vs control” value ([2]; oral asundexian 10 mg/kg and 30 mg/kg) was “no prolongation”, the “Ear bleeding time vs control” value ([2]; prophylactic intravenous asundexian 0.6-20 mg/kg) was “no increase” and the “Thrombus weight reduction vs control” value ([9]; asundexian 0.6 mg/kg iv) was 25%. The “Thrombus weight reduction vs control” value ([9]; asundexian 2 mg/kg iv) was 74%, the “Thrombus weight reduction vs control” value ([9]; asundexian 6 mg/kg iv) was 90% and the “Thrombus weight reduction vs control” value ([10]; 1 mg/kg iv, P < .05) was 33%. For the same molecule, the “Thrombus weight reduction vs control” value ([10]; 5 mg/kg iv, P < .001) was 62%, the Thrombus weight ([10]; 5 mg/kg iv, mean (± SEM), control 36.7 (± 3.2) mg) was 14.0 (± 3.5) mg and the “Effect on APTT” value [11] was “prolonged”. For the same molecule, the “Ex vivo FXIa activity” value (FXIa [12]) was “reduced FXIa activity”, the “APTT prolongation, EC150” value (APTT in rat plasma) was over 12.5 µM and the “Thrombus weight reduction vs control” value ([13]; 0.3 mg/kg iv) was 14%. The “Thrombus weight reduction vs control” value ([13]; 1 mg/kg iv, P < .01) was 59%, the Thrombus weight ([13]; 1 mg/kg iv) was 6.1 (± 0.9) mg and the “Thrombus weight reduction vs control” value ([13]; 3 mg/kg iv, P < .001) was 71%. For the same molecule, the Thrombus weight ([13]; 3 mg/kg iv) was 4.3 (± 0.5) mg, the “Bleeding time vs controls” value ([14]; asundexian 6 and 12 mg/kg iv) was “neither 6 nor 12 mg/kg asundexian led to any significant effect; also recorded: no significant effect” and the “Blood loss vs controls” value ([14]; asundexian 6 and 12 mg/kg iv) was “neither 6 nor 12 mg/kg asundexian led to any significant effect; also recorded: no significant effect”. For the same molecule, the Gum bleeding time [15] was “no increase”.

Work on `[H]/N=C(/N)c1ccc(NCc2nc3cc(C(=O)N(CCC(=O)O)c4ccccn4)ccc3n2C)cc1` [dabigatran, reference compound] yielded an APTT increase (APTT in rabbit plasma [4]; [19]) of 2.2 fold, an APTT increase (APTT in rabbit plasma [4]; [20]) of 1.4 fold and a PT increase (PT in rabbit plasma; [19]) of 1.7 fold. For the same molecule, the PT increase (PT in rabbit plasma; [20]) was 1.1 fold, the “Increase of bleeding time vs controls” value ([14]; dabigatran 0.3 mg/kg iv, control mean 5.7 min (340 s)) was “approximately 5 fold” and the Bleeding time ([14]; dabigatran 1 mg/kg iv, maximum observation period 30 min) was over 30 min.

With `O=C(NC[C@H]1CN(c2ccc(N3CCOCC3=O)cc2)C(=O)O1)c1ccc(Cl)s1` [rivaroxaban, reference compound] the “Thrombus weight reduction (mean)” value ([1]; rivaroxaban iv 0.08 mg/kg +0.09 mg/kg/hour) was 51%, the “Thrombus weight reduction (mean)” value ([1]; rivaroxaban iv 0.24 mg/kg +0.27 mg/kg/hour) was 77% and the “Ear bleeding time vs control” value ([2]; rivaroxaban iv bolus + infusion, significant for the higher dose) was “prolonged”.

In the case of “Osocimab: fully human IgG1 antibody targeting coagulation factor XIa”, the mean elimination half-life [16] is given as 30 to 44 days.

B1: abelacimab: FXI antibody, dual inhibitor of factor XI and factor XIa (antibody, chains of the INN, looked up, V domains shown)
VH: QVQLLESGGGLVQPGGSLRLSCAASGFTFSTAAMSWVRQAPGKGLEWVSGISGSGSSTYYADSVKGRFTISRDNSKNTLYLQMNSLRAEDTAVYYCARELSYLYSGYYFDYWGQGTLVTVSS
VL: QSVLTQPPSASGTPGQRVTISCSGSSSNIGSNDVSWYQQLPGTAPKLLIYKNYNRPSGVPDRFSGSKSGTSASLAISGLQSEDEADYYCSAWDQRQFDVVFGGGTKLTVL
For B1, the elimination half-life [16] is listed as 25 to 30 days.
